Efflux pump inh: inhibitors of Candida antifungal efflux pumps expressed in yeast; 330,000 tested, 0.44% active; S. cerevisiae Candida pump triplex, Nile Red efflux; inhibition, % at 10 µM; AID 485275;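 active means plate passing quality check with inhibition over a set limit, or well fluorescence over plate mean plus 4 SD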;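 further: Nile Red retained in pooled yeast measured as flow cytometry median fluorescence; 0% = buffer negative control and 100% = Enniatin B positive control; higher means more Nile Red kept so more efflux inhibition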
Pemphigus Ab inh: human desmoglein-3 autoantibody binding inhibition; P32926; DSG3-coupled beads, scFv-anti-DSG3-GFP binding, flow cytometry; active compounds read low; binding (percent of control), % at 10 µM; 310,000 tested, 0.48% active;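 active means binding more than 3 SD below its plate's average and above zero; inconclusive means below that plate limit but binding exactly zero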;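 further: hits lower antibody fragment binding to DSG3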
Arrestin-AP2 inh: blocks beta-arrestin peptide binding to AP2 adaptin. inhibition, % at 10 µM. FITC-arrestin peptide / GST-AP2 beads, flow cytometry; AP2 beta2 appendage carries R879A mutation. 340,000 tested, 0.31% active;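 active means inhibition above a set limit, near 3 SD of compounds lacking own fluorescence, cut at about 54% in these data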;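 further: plate controls were DMSO wells for no effect and 5 µM unlabelled arrestin peptide for full effect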
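Measured by: flow cytometry, FL1 (488/535 nm); Material: AP2 appendage R879A on GSH beads; Evaluation: percent response; Timing: pre-incubation 12 min, peptide binding 1 h, room temperature; Also added: 50 nM FITC-arrestin peptide; Medium: PBS with 0.05% Tween 20 and 0.1% BSA.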
Neddyl block: inhibitors of human cullin neddylation; AID 651699; P61081+Q13564; 360,000 tested, 0.58% active; TR-FRET cullin neddylation, biochemical; inhibition, % at 25 µM; in the data active means inhibition above about 36%
Arr-AP2 CP1: blocks beta-arrestin peptide binding to human AP2. GST-AP2 beads, FITC arrestin peptide binding, flow cytometry; GST-fused beta2-adaptin appendage, R879A mutant. 1,300 tested, 2% active. shares compounds with Arrestin-AP2 inh. AID 504908. inhibition, % at 10 µM;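 active means inhibition above a set limit, roughly 3 SD of non-fluorescent compound noise, cut at about 38% in these data; inactive means inhibition at or below that limit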;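 further: loss of bead fluorescence from 50 nM FITC arrestin peptide bound to appendage; 0% = negative control wells and 100% = excess unlabelled arrestin peptide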
GST GSH counter: GST-GSH bead binding interference, counter-screen; inhibition, % at 10 µM; AID 588338; GST-fluorescein binding to GSH beads, fluorescence; shares compounds with Arrestin-AP2 inh; 1,300 tested, 2% active;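 active means inhibition above 50%, about 3 SD of the inhibition seen with non-fluorescent compounds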;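 further: fluorescein maleimide labelled GST captured on 4 micron glutathione beads; higher means more loss of bead fluorescence from quenching or blocked binding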
Neddyl inh conf: confirmation of human cullin neddylation inhibitors | AID 652217 | calls only at 25 µM | 1,800 tested, 13% active | shares compounds with Neddyl block | TR-FRET cullin neddylation biochemical assay; in the data active means inhibition above about 40%;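 further: neddylation substrate is the cullin 1 ring ligase complex with SKP2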
Numbers without * were called inactive; i = inactive; ? = inconclusive; nt = no result given; + = active, no number. In the library only some 1.7% were active in any assay of this set; here they are far more common.

SMILES	Efflux pump inh	Pemphigus Ab inh	Arrestin-AP2 inh	Neddyl block	Arr-AP2 CP1	GST GSH counter	others
Cc1c(C(=O)NCCN2CCCC(O)C2)oc2c(F)cccc12 (centres undefined)	0	114	58*	13	-11	-3
COc1cc2c(cc1NC(=O)Nc1ccccc1)oc1ccccc12	0	112	-3	nt	5	-1
CC(O)c1nc2ccccc2n1Cc1ccccc1 (centres undefined)	0	110	54*	-1	-3	-6
Cc1oc2ccc(O)cc2c1C(=O)c1ccc(F)cc1	0	105	-8	-5	nt	nt
CCOC(=O)c1[nH]c2c(c1-c1ccccc1)C(=O)CC(c1ccc(OC)c(OC)c1)C2 (centres undefined)	0	105	2	-10	nt	nt
O=C(Nc1c(-c2ccccc2)[nH][nH]c1=O)c1ccc(Br)cc1	nt	nt	nt	0	nt	nt
COc1cc2ccc(NC(C)=O)cc2cc1OC	nt	101	nt	3	nt	nt
CCCCSC(=S)N(C)C1CCS(=O)(=O)C1 (centres undefined)	0	96	98*	7	-10	2
CC(=O)Nc1ccc(NC(=O)CSc2nnc(C)n2-c2ccccc2)cc1	0	108	60*	10	-1	-3
CC(C)=C1SC(N2CCCCC2)=NC1=O	0	108	13	-2	nt	nt
CC(C)Sc1ncc(S(=O)(=O)c2ccccc2)c(=O)[nH]1	1	101	57*	-4	9	4
CC(C)NC(=O)N(C)C[C@H]1Oc2c(NC(=O)C3CC3)cccc2C(=O)N([C@H](C)CO)C[C@@H]1C	0	101	-1	-11	nt	nt
CCN(CC(=O)Nc1ccc(NC(C)=O)cc1)C(=O)CCCSc1nc2ccccc2[nH]1	0	101	66*	7	-16	1
NC(=O)NC(=O)CN1c2cccc3cccc(c23)S1(=O)=O	1	105	5	29	nt	nt
O=c1sc(N2CCN(c3ccccc3F)CC2)nc2ccsc12	0	95	-4	-51	nt	nt
CCOC(=O)/C=c1\s/c(=C\c2c(OCC)ccc3ccccc23)c(=O)n1CC(=O)NCC1CCCO1 (centres undefined)	1	92	-7	10	nt	nt
COc1cc2cc(CN(CCCN3CCOCC3)Cc3nnnn3Cc3ccccc3)c(=O)[nH]c2cc1OC	0	126	14	nt	nt	nt
O=C(CSc1nnnn1-c1ccc(C(=O)O)cc1)NC1CCCCC1	0	110	0	-1	nt	nt
Cc1cc(NC(=O)/C=C/c2ccc(F)cc2)n(-c2nc3ccccc3[nH]2)n1	0	106	0	37	nt	nt
Cc1ccc(S(=O)(=O)N2CCN(c3ccc([N+](=O)[O-])cn3)CC2)cc1	0	nt	-6	-6	nt	nt
COc1cc2c(cc1NC(=S)Nc1cccc3ccccc13)oc1ccccc12	0	108	5	4	nt	nt
O=S(=O)(Nc1ccc2c(c1)OCCO2)c1c(F)cccc1F	0	109	59*	2	-11	1
N#C/C(=C/c1cn(-c2ccccc2)nc1-c1cccc(S(=O)(=O)N2CCOCC2)c1)C(=O)NCc1ccco1	0	89	99*	41*	-8	1	Neddyl inh conf=i
Cc1cc(NC(=O)COC(=O)C2CSC3(C)CCC(=O)N23)ccc1Br (centres undefined)	0	98	-8	2	-9	5
Cc1ccc(S(=O)(=O)N(C)CC(=O)Nc2cccnc2)cc1	0	102	3	9	nt	nt
SMILES	Efflux pump inh	Pemphigus Ab inh	Arrestin-AP2 inh	Neddyl block	Arr-AP2 CP1	GST GSH counter	others
CCc1ccc([C@@H]2CC=C(C(=O)O)[C@H](c3ccc(C(C)(C)C)cc3)N2S(=O)(=O)c2ccc(C)cc2)cc1	0	95	13	13	nt	nt
COc1ccc2cc(-c3cc(C(=O)OCC(=O)NC4CCS(=O)(=O)C4)c4ccccc4n3)ccc2c1 (centres undefined)	1	4.6*	106*	nt	60*	188*
CC(C)(C)c1ccc(N/N=C(\C#N)S(=O)(=O)C(C)(C)C)cc1	0	100	0	-8	nt	nt
COc1ccc(C(CNC(=O)C(Cc2ccccc2)NC(N)=O)N(C)C)cc1 (centres undefined)	0	106	28	0	nt	nt
CN1C(=O)NC(c2ccc(O)cc2)C2=C1CN(c1cccc3ccccc13)C2=O (centres undefined)	0	106	-4	-5	-6	6
COc1ccc(N(C(=O)c2snc(C(N)=O)c2N)C(C(=O)NCc2ccccc2)c2ccc(O)cc2)cc1OC (centres undefined)	nt	nt	4	4	nt	nt
Cc1cc(C)n2nc3ccccc3c2n1	0	103	0	42*	nt	nt	Neddyl inh conf=i
COc1cccc(OC)c1C(=O)NC(=S)NNC(=O)[C@H]1C[C@@H]1c1ccccc1	0	97	-3	48*	nt	nt	Neddyl inh conf=i
C/C=N/NC(=O)c1cc(Br)ccc1O	0	102	8	32	nt	nt
COc1ccc(CNC(=S)Nc2ccccc2)cc1	0	142	-7	0	nt	nt
NC(=O)C1CCN(C2=C(Cl)C(=O)c3ccccc3C2=O)CC1	0	nt	54*	-17	51*	0
Cc1ccc(-n2ncc3c(=O)n(CC(=O)N(C(C)C)C(C)C)cnc32)cc1	0	137	-2	-32	nt	nt
O=C(Nc1ccccc1)c1nn(-c2ccccc2)c(=O)cc1C(F)(F)F	0	nt	101*	-3	-3	-9
Cc1nnc(NC(=O)CSc2nc3ccccc3o2)s1	0	99	2	6	nt	nt
Cc1cc(=O)[nH]c2c3ccccc3nn12	0	103	-2	5	nt	nt
O=C(Nc1cc(Cl)ccc1Oc1ccccc1)c1ccccc1F	0	97	-11	19	nt	nt
O=C(Nc1ccc(NC(=S)NC(=O)c2ccccc2Cl)cc1)c1cccc(Cl)c1	0	99	59*	-3	9	0
O=C1NC[C@H](CCCCN2C[C@H](Cc3ccc(O)cc3)N(Cc3ccccc3)C(=O)C2=O)N(CCc2ccc(O)cc2)C1=O	nt	nt	nt	-6	nt	nt
CNc1[nH]c(=O)[nH]c(=O)c1N=Nc1cc(Cl)ccc1Cl	0	104	4	-44	nt	nt
CCCCNC(=O)c1ccc2c(c1)N(CC)C(=O)c1ccccc1S2(=O)=O	0	96	4	-8	nt	nt
CCCCn1cnc2c(c1=O)c1nc3ccccc3nc1n2Cc1ccc2c(c1)OCO2	0	100	6	32	nt	nt
CCCCn1c(=N)n(CCOc2ccc(C)cc2)c2ccccc21	0	138	73*	-12	-4	-3

Screens as filed in PubChem BioAssay.
